Columns and labels:
[1] = system: Human immunodeficiency virus type 1; experiment: Selectivity index is the ratio of CC50 to EC50; conditions: Human immunodeficiency virus 1
MT4 [2] = experiment: Dose required to reduce the viability of mock-infected cells by 50%; assay type: functional; conditions: Homo sapiens
Method in brief: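 Mock-infected MT-4 cells (1×10^4 per well) were exposed to compound dilutions in parallel with the antiviral assay. After 4 days at 37 °C, viability was measured by MTT. CC50 is the dose reducing viable cell number by 50%.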

MT4 [3] = experiment: Dose required to achieve 50% protection of MT-4 cells from the HIV-1 induced cytopathogenicity in HIV-1 infected MT-4 cells; conditions: Homo sapiens
[4] = biological target: Human immunodeficiency virus type 1 reverse transcriptase (Human immunodeficiency virus 1, UniProt Q72547); experiment: Compound concentration required to inhibit the HIV-1 recombinant Reverse transcriptase (rRT) activity by 50%.

SMILES | Ratio [1] | CC50 (MT4 [2]) [µM] | EC50 (MT4 [3]) [µM] | IC50 [4] [µM]
Cc1c(O)nc(SC2CCCCC2)nc1Cc1cccc2ccccc12 | > 4.7 | > 300 | 63 | 
CCCC(C)Sc1nc(O)cc(Cc2cccc3ccccc23)n1 (stereo not drawn) | 34 | 158 | 4.6 | 
Oc1cc(CSc2ccccc2)nc(SC2CCCCC2)n1 | > 9.4 | > 300 | 32 | 
Cc1c(O)nc(SC2CCCCC2)nc1CSc1ccccc1 | > 2 | > 300 | 150 | 
Cc1cccc(Cc2nc(SC3CCCCC3)nc(N)c2C)c1 |  | > 200 | > 200 | 
Cc1c(O)nc(S)nc1Cc1ccc2ccccc2c1 |  | 91 | > 91 | 
CCC(C)Sc1nc(O)c(C)c(-c2ccccc2)n1 (stereo not drawn) |  | 126 | > 126 | 
CCC(C)Sc1nc(O)cc(CCc2ccccc2)n1 (stereo not drawn) | 1.4 | 180 | 125 | 
CCCc1cc(O)nc(SC(C)CC)n1 (stereo not drawn) |  | 246 | > 246 | 
Oc1cc(COc2ccccc2)nc(S)n1 |  | > 300 | > 300 | 
Oc1cc(Cc2ccc3ccccc3c2)nc(S)n1 |  | > 300 | > 300 | 
CCCc1cc(O)nc(SC2CCCCC2)n1 |  | 210 | > 210 | 
Cc1cccc(Cc2nc(SC3CCCCC3)nc(Cl)c2C)c1 |  | 133 | > 133 | 
CCC(C)Sc1nc(O)c(C)c(Cc2cccc(C)c2)n1 (stereo not drawn) | 100 | 100 |  | 
Cc1c(O)nc(SC2CCCCC2)nc1CCc1ccccc1 | > 11 | > 300 | 27 | 
CC(C)Sc1nc(O)cc(Cc2cccc3ccccc23)n1 | > 300 | > 300 | 1 | 
CCC(C)Sc1nc(Cc2cccc3ccccc23)c(C)c(=O)[nH]1 (stereo not drawn) |  |  |  | 22.5
Oc1cc(CSc2ccccc2)nc(SC2CCCC2)n1 | 4.5 | 300 | 66 | 
Cc1c(O)nc(SC2CCCC2)nc1CCc1ccccc1 | > 16 | > 300 | 19 | 
Oc1cc(Cc2cccc3ccccc23)nc(SCc2ccccc2)n1 | > 24 | > 300 | 12.6 | 
CCCCCCCCCCCSc1nc(O)cc(Cc2cccc3ccccc23)n1 |  | > 300 | > 300 | 

SMILES | Ratio [1] | CC50 (MT4 [2]) [µM] | EC50 (MT4 [3]) [µM] | IC50 [4] [µM]
Cc1c(O)nc(S)nc1CCc1ccccc1 |  | > 300 | > 300 | 
Oc1cc(CCc2ccccc2)nc(SC2CCCCC2)n1 | 1.9 | 133 | 68 | 
COc1nc(SC2CCCCC2)nc(Cc2cccc(C)c2)c1C |  | > 300 | > 300 | 
O=c1cc(Cc2cccc3ccccc23)nc(SC2CCCC2)[nH]1 |  |  |  | 48.7
Oc1cc(Cc2cccc3ccccc23)nc(SC2CCCCCC2)n1 | > 100 | > 300 | 3 | 
Cc1c(O)nc(S)nc1CSc1ccccc1 |  | > 300 | > 300 | 
Cc1nc(SC2CCCC2)nc(O)c1Cc1ccccc1 |  | > 300 | > 300 | 
Cc1c(O)nc(S)nc1Cc1cccc2ccccc12 |  | 145 | > 145 | 
Cc1nc(SC2CCCCC2)nc(O)c1Cc1ccccc1 |  | > 300 | > 300 | 
Oc1cc(Cc2cccc3ccccc23)nc(S)n1 |  | > 300 | > 300 | 
Cc1c(O)nc(SC2CCCC2)nc1-c1ccccc1 |  | 175 | > 175 | 
Cc1cccc(Cc2nc(SC3CCCCC3)ncc2C)c1 |  | 128 | > 128 | 
CCC(C)Sc1nc(COc2ccccc2)c(C)c(=O)[nH]1 (stereo not drawn) |  |  |  | > 100
CCC(C)Sc1nc(O)c(C)c(CSc2ccccc2)n1 (stereo not drawn) | 3.3 | 75 | 23 | 
Cc1c(O)nc(SC2CCCC2)nc1Cc1ccc2ccccc2c1 | > 20 | > 300 | 15 | 
Cc1c(O)nc(S)nc1COc1ccccc1 |  | > 300 | > 300 | 
Cc1cccc(Cc2nc(SC3CCCC3)nc(O)c2C)c1 | > 500 | > 300 |  | 
Cc1c(O)nc(SC2CCCCC2)nc1-c1ccccc1 |  | > 300 | > 300 | 
Oc1cc(Cc2ccc3ccccc3c2)nc(SC2CCCC2)n1 | > 8.1 | > 300 | 3.7 | 
CCC(C)Sc1nc(O)cc(COc2ccccc2)n1 (stereo not drawn) | > 6 | > 300 | 52 | 
Cc1c(O)nc(SC2CCCC2)nc1CSc1ccccc1 | > 2 | > 300 | 150 | 

SMILES | Ratio [1] | CC50 (MT4 [2]) [µM] | EC50 (MT4 [3]) [µM] | IC50 [4] [µM]
CCC(C)Sc1nc(O)c(C)c(CCc2ccccc2)n1 (stereo not drawn) | 6 | 105 | 18 | 
Oc1cc(-c2ccccc2)nc(SC2CCCCC2)n1 |  | > 300 | > 300 | 
CCC(C)Sc1nc(O)cc(CSc2ccccc2)n1 (stereo not drawn) | 5.4 | 288 | 53 | 
Oc1cc(CSc2ccccc2)nc(S)n1 |  | > 300 | > 300 | 
CCC(C)Sc1nc(O)cc(-c2ccccc2)n1 (stereo not drawn) |  | > 300 | > 300 | 
CCC(C)Sc1nc(SC2CCCCC2)nc(Cc2cccc(C)c2)c1C (stereo not drawn) |  | > 300 | > 300 | 
Oc1cc(Cc2cccc3ccccc23)nc(SC2CCCCC2)n1 | > 96 | > 300 | 3.1 | 
Cc1cccc(Cc2nc(SC3CCCCC3)nc(N/N=C(/N)S)c2C)c1 |  | 24 | > 24 | 
Oc1cc(COc2ccccc2)nc(SC2CCCC2)n1 | > 2 | > 300 | 148 | 
Cc1c(O)nc(SC2CCCCC2)nc1COc1ccccc1 | > 14 | > 300 | 22 | 
Cc1c(O)nc(SC2CCCC2)nc1COc1ccccc1 | > 13 | > 300 | 24 | 
Cc1c(O)nc(SC2CCCCC2)nc1Cc1ccc2ccccc2c1 | > 2.4 | > 300 | 125 | 
CCC(C)Sc1nc(C)c(Cc2ccccc2)c(O)n1 (stereo not drawn) |  | > 300 | > 300 | 
Oc1cc(CCc2ccccc2)nc(SC2CCCC2)n1 | 1.4 | 112 | 81.5 | 
Oc1cc(COc2ccccc2)nc(SC2CCCCC2)n1 |  | > 300 | > 300 | 
Cc1c(Cc2cccc3ccccc23)nc(SC2CCCC2)[nH]c1=O |  |  |  | 45
Cc1cccc(Cc2nc(SC3CCCCC3)nc(S)c2C)c1 | 12 | 176 | 14.6 | 
Oc1cc(-c2ccccc2)nc(SC2CCCC2)n1 |  | > 300 | > 300 | 
Cc1cccc(Cc2nc(SC3CCCCC3)n(C)c(=O)c2C)c1 |  | 44 | > 44 | 
CCC(C)Sc1nc(Cc2ccc3ccccc3c2)c(C)c(=O)[nH]1 (stereo not drawn) |  |  |  | 29.7
CCC(CC)Sc1nc(O)cc(Cc2cccc3ccccc23)n1 | 50 | 200 | 4 | 

Reference: ChEMBL document CHEMBL1130025, “Dihydro(alkylthio)(naphthylmethyl)oxopyrimidines: novel non-nucleoside reverse transcriptase inhibitors of the S-DABO series” (J Med Chem, 1997)
